Sampled rows, rich in hits. Any-hit rate of the full collection: about 1.3%.
MT1-MMP act inh – inhibitors of human MT1-MMP activation; 360,000 compounds, 0.061% hits; GFP/RFP ratio change, % at 20 µM; P50281; AID 651647; HT1080 RFP-PRO-GFP cells, GFP/RFP ratio fluorescence, overnight; percent of plate control window, DMSO zero;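 active = GFP/RFP ratio change of at least 30% with cell ATP level not reduced by more than half and red fluorescence within 50% of control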
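Assay system: RFP-PRO-GFP reporter HT1080 cells; read-out basis: GFP/RFP fluorescence ratio; benchmarks: DMSO wells and RFP-L50D-GFP cells; doses: 20 µM single dose, 1% DMSO; schedule: overnight cell settling, then overnight compound exposure, 37 °C, 5% CO2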
H9c2 TAG inh – inhibitors of triacylglycerol accumulation. H9c2 cells, Nile Red lipid (TAG) fluorescence; cells loaded with 200 µM oleic acid. inhibition, % at 12.5 µM. 230,000 compounds, 0.66% hits. AID 651582;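 active = pattern-corrected inhibition of lipid staining of at least 50% with the nuclear-stain viability signal not falling by more than 50%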
sPLA2-III inh – Inhibits HGIII-sPLA2 liposome hydrolysis, primary screen | QFRET BODIPY PC-A2 liposome hydrolysis, fluorescence | inhibition, % at 12.2 µM | 370,000 compounds, 0.56% hits | AID 743126;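 active = inhibition above mean plus 3 SD of compounds lying within the high and low control bounds, cut at about 19% in these data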
Target sequence (Q9NZ20 whole entry, looked up): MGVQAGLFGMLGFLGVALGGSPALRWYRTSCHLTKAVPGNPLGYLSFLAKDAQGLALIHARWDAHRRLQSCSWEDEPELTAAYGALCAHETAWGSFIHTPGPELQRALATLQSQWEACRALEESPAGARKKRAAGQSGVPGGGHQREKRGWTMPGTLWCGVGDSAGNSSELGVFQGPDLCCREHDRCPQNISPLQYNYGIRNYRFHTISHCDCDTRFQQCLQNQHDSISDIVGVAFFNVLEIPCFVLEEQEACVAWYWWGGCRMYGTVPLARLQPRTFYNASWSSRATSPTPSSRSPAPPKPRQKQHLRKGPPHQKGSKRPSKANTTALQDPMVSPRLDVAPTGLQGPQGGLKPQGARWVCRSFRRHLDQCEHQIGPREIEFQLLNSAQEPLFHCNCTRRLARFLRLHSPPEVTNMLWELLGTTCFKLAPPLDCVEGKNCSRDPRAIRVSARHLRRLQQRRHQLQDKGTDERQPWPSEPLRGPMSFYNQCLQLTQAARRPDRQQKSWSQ
Efflux pump mplx – blocks antifungal efflux pumps in multiplex yeast assay; S. cerevisiae Candida pump triplex, Nile Red efflux; inhibition, % at 10 µM; 330,000 compounds, 0.44% hits;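 active = plate passing quality check with inhibition over a set limit, or well fluorescence over plate mean plus 4 SD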;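 note: Nile Red retained in pooled yeast measured as flow cytometry median fluorescence; higher means more Nile Red kept so more efflux inhibition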
Numbers stand for hits; . = inactive; / = no result given.

SMILES	MT1-MMP act inh	H9c2 TAG inh	sPLA2-III inh	Efflux pump mplx
O=C(NCc1ccco1)c1ccc2sc([C@H]3C[C@H](O)[C@@H](CO)O3)nc2c1	.	.	.	/
C(=N\NC1=Nc2cccc3cccc1c23)/c1ccccn1	.	51	.	/
Cc1c(-c2nnc(SCC(=O)O)n2-c2ccccc2Br)nnn1-c1ccccc1	.	/	.	.
Cc1ccc(-n2ncc(Br)c(Br)c2=O)cc1	.	66	/	/
O=C1C=CC(=O)c2c(O)c(N3CCN(CCOCCO)CC3)c(Br)c(O)c21	.	101	.	/
COc1cc(C#Cc2c(-c3cncn3C)n(C)c3ccc(-c4ccc(OC)nc4)cc23)cc(OC)c1	.	103	.	.
CC1(C(=O)Nc2ccccc2)Cc2c(-c3ccc4c(c3)OCO4)ccnc2O1 (configuration not stated)	.	.	.	/
CCOC(=O)[C@]12CCCC3=C1N(CCC3)C(=O)[C@@H](CC(=O)NCc1ccc(C)o1)C2	/	/	.	/
COc1ccc(-n2c(C)cc(C(=O)CCl)c2C)cc1	.	64	.	.
CCCC(=O)NC(c1ccc(C)cc1)c1ccc2cccnc2c1O (configuration not stated)	.	61	/	.
CC1(C)Cc2c(sc(NC(=O)COc3ccc(Cl)cc3)c2C#N)C(C)(C)N1	.	/	/	1.6
Cc1cc(C)c2sc(NNC(=O)c3ccc(S(=O)(=O)N4CCc5ccccc5C4)cc3)nc2c1	.	.	45	.
Cc1ccc(C)c(C(Nc2ccccc2)c2ccc3ccc(C)nc3c2O)c1 (configuration not stated)	.	/	.	/
Nc1nn(-c2ccccc2)c(N)c1N=Nc1cccc(F)c1	.	54	.	.
O=C(Nc1nnc([C@@H]2C[C@H](O)[C@@H](CO)O2)s1)c1cccc(OC(F)(F)F)c1	.	.	.	/
CC(C)(C)c1ccc(C(=O)NCCC(=O)Nc2cc(Cl)ccc2N2CCOCC2)cc1	.	57	.	.
O=C(N/N=C/c1ccc[nH]1)c1ccccc1OCc1ccc(F)cc1	.	.	.	.
Cc1cc(/C=C2\SC(=S)NC2=O)c(C)n1-c1cccc(O)c1	.	.	.	0.8
C[C@@H]1CN([C@H](C)CO)C(=O)CCCn2nncc2CO[C@H]1CN(C)C(=O)Nc1ccc(N2CCN(C)CC2)cc1	.	.	.	/
O=C1CCN(S(=O)(=O)c2ccc(Cl)cc2)N1	.	.	.	.
COc1ccccc1N1CCN(C(=O)C2c3ccccc3Oc3ccccc32)CC1	.	57	.	.
O=C(c1cccs1)N1CCN(Cc2cccc([N+](=O)[O-])c2)CC1	.	/	.	.
Cc1ccc(-n2c(C)cc(/C=C3\SC(=O)NC3=O)c2C)cc1	.	/	.	.
CC1=C(C/C=C(\C)CCC[C@H](C)CCC[C@H](C)CCCC(C)C)C(=O)c2ccccc2C1=O	.	/	.	.
CC1=CC(C)(C)Nc2ccc(OC(=O)CN3C(=O)c4ccccc4C3=O)cc21	.	52	.	.
SMILES	MT1-MMP act inh	H9c2 TAG inh	sPLA2-III inh	Efflux pump mplx
O=c1c(Br)c(N2CCCC2)cnn1-c1ccccc1	.	/	.	.
CN(C)CCCN(C(=O)c1cc(-c2cccs2)nc2ccccc12)c1nc2ccc(F)cc2s1	.	60	.	.
CCN(CC)Cc1cc(Nc2c3ccccc3nc3c4ccccc4n(C)c23)cc(CN(CC)CC)c1O	.	.	21	/
Cc1ccc(C(C)C)c(OCC(=O)NS(=O)(=O)c2ccc(Cl)cc2)c1	.	.	.	.
O=C(OC12CCCN(C1)/C(=C/c1cccc(Cl)c1)C2)C1CCCC1 (configuration not stated)	/	/	.	/
Cn1c(/C=N/Nc2nc3ccccc3[nH]2)nc2ccccc21	.	/	49	.
CC(C)Cc1ccc(CN2CCCC(NC(=O)CCN3CCOCC3)C2)cc1 (configuration not stated)	.	.	.	.
O=C1C(NS(=O)(=O)c2cccs2)=C(N2CCN(c3cccc(Cl)c3)CC2)C(=O)c2ccccc21	.	50	.	.
COc1cc(C2C(C#N)=C(N)Oc3cc(N)ccc32)cc(OC)c1OC (configuration not stated)	.	65	.	.
CCOC(=O)C1Nc2ccccc2C2C(O)C(O)CC12 (configuration not stated)	46	/	.	.
COCCNC(=O)Cn1nc(-c2ccc(C)cc2)ccc1=O	.	/	/	.
C=CCNC(=O)C1CCN(c2cncnc2)CC1	/	/	.	/
COc1cc(CC(=O)NCC(C)(C)N2CCOCC2)cc(OC)c1OC	.	/	.	.
Cc1ccc(C(=O)NCCc2nnc3ccc(NCCCN4CCOCC4)nn23)cc1	.	/	.	.
O=C1C=CC(=O)c2c(O)c(N3CCN(CCO)CC3)c(Cl)c(O)c21	.	100	.	/
CCCCCCCCCCCCCCCC[N+](C)(C)Cc1ccc(F)cc1	.	109	.	/
CCCOP(=O)(c1ccc(N(C)C)cc1)C(Nc1ccccc1)c1ccc(C)cc1 (configuration not stated)	.	.	.	.
O=C(O)CN(C1CCCCC1)S(=O)(=O)c1ccc(F)cc1	.	.	.	.
Cc1cc(NCc2ccccn2)n2nc(C)c(-c3ccccc3)c2n1	.	.	.	.
CCCCN(C1CCS(=O)(=O)C1)S(=O)(=O)c1cc(C)ccc1C (configuration not stated)	.	.	.	.
Clc1ccc(Cn2ncc3c(NCc4ccccc4)ncnc32)c(Cl)c1	/	/	.	5.5
Cc1c(Nc2cc(Cl)c3nonc3c2[N+](=O)[O-])c(=O)n(-c2ccccc2)n1C	.	102	.	/
CC(C)(C)OC(=O)NCCc1ccccc1/C=C/S(=O)(=O)NCc1ccccc1	/	/	.	/
CN(C)CCCN(C(=O)c1ccc(S(=O)(=O)N2CCc3ccccc3C2)cc1)c1nc2ccc(F)cc2s1	.	57	.	.
Cc1ccccc1NC(=S)NCCc1ccccc1	.	.	.	.
SMILES	MT1-MMP act inh	H9c2 TAG inh	sPLA2-III inh	Efflux pump mplx
Cc1nn(Cc2c(Cl)cccc2Cl)c(C)c1NC(=O)c1cn(-c2ccccc2)nc1-c1ccccc1	.	50	/	.
COCCN1C[C@@H](CO)O[C@@H](n2cnc3c(N4CCN(C)CC4)ncnc32)C1	.	.	/	/
Cc1ccc2nc(-c3ccc(NC(=S)NC(=O)C(C)C)cc3)sc2c1	.	/	.	.
COCC(=O)Nc1ccc2c(c1)C(=O)N(C)[C@@H]1CC[C@@H](CC(=O)OC)O[C@H]1CO2	/	/	.	/
CCOC(=O)[C@]12CCCCC/C=C\1N(CCc1ccc(Cl)cc1)C(=O)[C@H]2CC(=O)NCc1cccc2ccccc12	/	/	.	/
O=C(CSc1nc2ccccc2n1CCc1ccccc1)c1ccc(O)c(O)c1	.	.	24	/
Cc1ccc2nc(-c3ccc(NC(=S)NC4CC(C)(C)NC(C)(C)C4)cc3)sc2c1	.	53	.	.
CSc1ccc(/C=C/C(=O)c2ccc(NC(=O)C(C)C)cc2)cc1	.	.	.	.
S=c1[nH]nc(CCCc2n[nH]c(=S)o2)o1	.	.	.	.
CC(C)Oc1ccc(-c2nn(-c3ccccc3)cc2/C=c2\sc3ncnn3c2=O)cc1	/	/	/	0.9
COc1cccc(/C=N/NC(=O)c2cnccn2)c1O	.	54	.	.
